Results published in ChEMBL document CHEMBL1136453, “New classes of antibacterial oxazolidinones with C-5, methylene O-linked heterocyclic side chains” (2003).
Converted amounts (≈) assume the structure as drawn.

What was measured:
Streptococcus pyogenes = assay: In vitro minimum inhibitory concentration against Streptococcus pyogenes penicillin sensitive; assay type: functional
In short: (§1)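 Agar dilution per NCCLS protocol with doubling dilutions from 128 to 0.008 mg/L, incubated at 37 °C. Strains came from an in-house culture collection. MIC reported in mg/L.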

Staphylococcus aureus [1] = assay: In vitro minimum inhibitory concentration against Staphylococcus aureus MRQR; assay type: functional
Staphylococcus aureus [2] = assay: In vitro minimum inhibitory concentration against coagulase negative Staphylococcus aureus methicillin resistant (CNSMR); assay type: functional
Staphylococcus aureus [3] = assay: In vitro minimum inhibitory concentration against Staphylococcus aureus Oxford; assay type: functional
Enterococcus faecalis = assay: In vitro minimum inhibitory concentration against Enterococcus faecalis; assay type: functional; in short: as §1
Staphylococcus aureus [4] = assay: In vivo antibacterial activity against Staphylococcus aureus after intravenous administration (10 mg/kg) in mice using (MTT) mouse thigh test
[5] = Staphylococcus aureus, read-out: MIC

Compound	MIC (Streptococcus pyogenes) [µg/mL]	MIC (Staphylococcus aureus [1]) [µg/mL]	MIC (Staphylococcus aureus [2]) [µg/mL]	MIC (Staphylococcus aureus [3]; [5]) [µg/mL]	MIC (Enterococcus faecalis) [µg/mL]	Activity (Staphylococcus aureus [4])	MIC (Staphylococcus aureus [3]) [µg/mL]
O=C1O[C@@H](COc2cccnc2)CN1c1ccc(C2=CCOCC2)c(F)c1	8 (≈ 21.6 µM)	4 (≈ 10.8 µM)	4 (≈ 10.8 µM)	4 (≈ 10.8 µM)	8 (≈ 21.6 µM)		
Cc1cccc(OC[C@H]2CN(c3ccc(C4=CCOCC4)c(F)c3)C(=O)O2)n1	> 128	> 128		> 128	> 128		
O=C([C@H](O)CO)N1CC=C(c2c(F)cc(N3C[C@H](COc4ccon4)OC3=O)cc2F)CC1	0.25 (≈ 0.537 µM)	0.25 (≈ 0.537 µM)	0.5 (≈ 1.07 µM)	0.25 (≈ 0.537 µM)	0.5 (≈ 1.07 µM)	0.55	
O=C1O[C@@H](COc2ccon2)CN1c1ccc(C2=CCN(CCO)CC2)c(F)c1	2 (≈ 4.96 µM)	8 (≈ 19.8 µM)	4 (≈ 9.92 µM)	4 (≈ 9.92 µM)	8 (≈ 19.8 µM)		
CS(=O)(=O)c1ccc(N2C[C@H](COc3nccs3)OC2=O)cc1F	16 (≈ 43 µM)	16 (≈ 43 µM)	32 (≈ 85.9 µM)	16 (≈ 43 µM)	32 (≈ 85.9 µM)		
Cc1cccnc1OC[C@H]1CN(c2ccc(C3=CCOCC3)c(F)c2)C(=O)O1	8 (≈ 20.8 µM)	16 (≈ 41.6 µM)	16 (≈ 41.6 µM)	8 (≈ 20.8 µM)	32 (≈ 83.2 µM)		
N#CCCS(=O)(=O)C[C@H](O)C(=O)N1CC=C(c2c(F)cc(N3C[C@H](COc4ccon4)OC3=O)cc2F)CC1	0.5 (≈ 0.883 µM)	0.5 (≈ 0.883 µM)	0.5 (≈ 0.883 µM)	0.25 (≈ 0.441 µM)	1 (≈ 1.77 µM)		
Cc1cc(OC[C@H]2CN(c3cc(F)c(C4=CCN(C(=O)[C@@H](O)CO)CC4)c(F)c3)C(=O)O2)on1	2 (≈ 4.17 µM)	2 (≈ 4.17 µM)	1 (≈ 2.09 µM)	1 (≈ 2.09 µM)	2 (≈ 4.17 µM)		
CN1CC=C(c2c(F)cc(N3C[C@H](COc4ccon4)OC3=O)cc2F)CC1	1 (≈ 2.56 µM)	2 (≈ 5.11 µM)	2 (≈ 5.11 µM)	2 (≈ 5.11 µM)	4 (≈ 10.2 µM)		
O=C1O[C@@H](COc2ncccn2)CN1c1ccc(C2=CCOCC2)c(F)c1	32 (≈ 86.2 µM)	16 (≈ 43.1 µM)	16 (≈ 43.1 µM)	16 (≈ 43.1 µM)	64 (≈ 172 µM)		
O=C(C(CO)Cn1ccnc1)N1CC=C(c2c(F)cc(N3C[C@H](COc4ccon4)OC3=O)cc2F)CC1 (some centres not stated)	1 (≈ 1.89 µM)	2 (≈ 3.78 µM)	2 (≈ 3.78 µM)	1 (≈ 1.89 µM)	2 (≈ 3.78 µM)		
O=C1O[C@@H](COc2cccc[n+]2[O-])CN1c1ccc(C2=CCOCC2)c(F)c1	> 128	> 128		> 128	> 128		
N#Cc1ccc(OC[C@H]2CN(c3ccc(C4=CCOCC4)c(F)c3)C(=O)O2)nc1	> 128	> 128		> 128	> 128		
O=C1O[C@@H](COc2cccnn2)CN1c1ccc(C2=CCOCC2)c(F)c1	2 (≈ 5.39 µM)	2 (≈ 5.39 µM)	2 (≈ 5.39 µM)	2 (≈ 5.39 µM)	4 (≈ 10.8 µM)		
O=C1O[C@@H](COc2ccccc2)CN1c1ccc(C2=CCOCC2)c(F)c1	> 128	> 128		> 128	> 128		
Cc1nnc(OC[C@H]2CN(c3ccc(C4=CCOCC4)c(F)c3)C(=O)O2)o1	8 (≈ 21.3 µM)	4 (≈ 10.7 µM)	8 (≈ 21.3 µM)	4 (≈ 10.7 µM)	8 (≈ 21.3 µM)		
O=C1O[C@@H](Cn2ccccc2=O)CN1c1ccc(C2=CCOCC2)c(F)c1	32 (≈ 86.4 µM)	32 (≈ 86.4 µM)	32 (≈ 86.4 µM)		64 (≈ 173 µM)		32 (≈ 86.4 µM)
COC(=O)c1cc(OC[C@H]2CN(c3ccc(C4=CCOCC4)c(F)c3)C(=O)O2)no1	16 (≈ 38.2 µM)	16 (≈ 38.2 µM)	32 (≈ 76.5 µM)	8 (≈ 19.1 µM)	128 (≈ 306 µM)		
O=C1O[C@@H](COc2ccncc2)CN1c1ccc(C2=CCOCC2)c(F)c1	64 (≈ 173 µM)	32 (≈ 86.4 µM)	32 (≈ 86.4 µM)	16 (≈ 43.2 µM)	64 (≈ 173 µM)		
Cc1ccnc(OC[C@H]2CN(c3ccc(C4=CCOCC4)c(F)c3)C(=O)O2)c1	4 (≈ 10.4 µM)	2 (≈ 5.2 µM)	2 (≈ 5.2 µM)	2 (≈ 5.2 µM)	4 (≈ 10.4 µM)		
